# High-throughput results deposited in PubChem BioAssay by several laboratories.
# This is one part of a sample in which hits are shown more often than they occur.
# CHOP UPR activ: apoptotic UPR (CHOP) activation; activation, % at 10 µM; CHO-CHOP luciferase reporter, luminescence; percent of tunicamycin response over DMSO baseline; 330,000 tested, 0.34% active;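 active = at 10 µM dose, activation of 40% or more, normalized to positive control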;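 note: 100% = tunicamycin at 10 µg/mL and 0% = DMSO alone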
#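 Evaluation: % reporter activation, DMSO baseline versus tunicamycin full activation; System: CHO-CHOP luciferase reporter cell line; Input: 500 cells/well; Incubation: 6 h compound treatment, 37 °C; Measured by: Steady-Glo luciferase luminescence; Dosing: one dose, 10 µM in 0.5% DMSO; Buffer or medium: F12 medium, 10% FBS; Benchmarks: positive tunicamycin 10 µg/mL, negative DMSO alone.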
# TLR9-MyD88 block: inhibitors of human TLR9-MyD88 binding. Q9NR96+Q99836. CHO BLA complementation TLR9-MyD88, CCF4 FRET ratio. inhibition, % at 4.98 µM. 340,000 tested, 0.21% active;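 active = inhibition above the mean over all tested compounds plus 3 SD, cut at about 21% in these data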;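 note: 0% = DMSO only wells and 100% = clavulanate BLA inhibitor control wells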
# Target sequence (Q99836 whole entry, looked up): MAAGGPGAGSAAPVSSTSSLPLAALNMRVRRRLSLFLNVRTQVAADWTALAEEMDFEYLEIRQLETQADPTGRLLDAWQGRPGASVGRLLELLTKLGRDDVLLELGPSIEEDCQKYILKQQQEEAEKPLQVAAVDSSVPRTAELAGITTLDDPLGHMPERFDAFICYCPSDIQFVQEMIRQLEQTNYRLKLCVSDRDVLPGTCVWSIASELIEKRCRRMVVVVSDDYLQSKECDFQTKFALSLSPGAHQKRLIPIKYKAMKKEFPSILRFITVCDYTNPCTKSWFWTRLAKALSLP
# Target sequence (Q9NR96 whole entry, looked up): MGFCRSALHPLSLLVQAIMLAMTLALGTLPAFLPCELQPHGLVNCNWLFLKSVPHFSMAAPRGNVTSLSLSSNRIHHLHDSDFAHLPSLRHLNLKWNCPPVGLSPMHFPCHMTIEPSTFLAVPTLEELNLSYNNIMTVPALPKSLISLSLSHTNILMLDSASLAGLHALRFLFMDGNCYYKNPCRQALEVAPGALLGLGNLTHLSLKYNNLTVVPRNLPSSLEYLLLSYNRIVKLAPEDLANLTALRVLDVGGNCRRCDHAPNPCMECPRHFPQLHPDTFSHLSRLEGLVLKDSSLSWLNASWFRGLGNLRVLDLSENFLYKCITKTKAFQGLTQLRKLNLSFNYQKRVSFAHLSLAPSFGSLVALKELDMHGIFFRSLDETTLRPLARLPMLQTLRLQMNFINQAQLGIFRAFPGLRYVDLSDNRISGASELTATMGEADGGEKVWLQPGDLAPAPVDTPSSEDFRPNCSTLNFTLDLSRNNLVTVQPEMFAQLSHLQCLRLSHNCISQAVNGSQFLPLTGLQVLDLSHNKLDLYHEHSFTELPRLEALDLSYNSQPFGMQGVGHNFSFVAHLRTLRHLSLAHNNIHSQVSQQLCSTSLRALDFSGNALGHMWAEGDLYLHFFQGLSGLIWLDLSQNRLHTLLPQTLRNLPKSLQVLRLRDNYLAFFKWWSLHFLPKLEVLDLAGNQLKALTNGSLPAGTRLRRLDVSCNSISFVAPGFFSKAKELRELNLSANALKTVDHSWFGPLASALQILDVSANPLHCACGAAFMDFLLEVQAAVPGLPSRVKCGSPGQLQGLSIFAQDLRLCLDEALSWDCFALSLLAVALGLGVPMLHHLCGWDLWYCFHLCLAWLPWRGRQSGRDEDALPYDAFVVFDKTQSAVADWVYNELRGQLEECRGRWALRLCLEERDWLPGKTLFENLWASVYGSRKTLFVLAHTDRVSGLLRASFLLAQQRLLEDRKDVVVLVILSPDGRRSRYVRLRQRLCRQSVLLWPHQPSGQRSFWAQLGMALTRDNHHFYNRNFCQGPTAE
# XBP1 UPR activ: activators of adaptive arm of unfolded protein response (XBP1). CHO-XBP1 luciferase reporter, IRE1-XBP1 UPR activation, luminescence; percent of tunicamycin response, DMSO as zero. activation, % at 20 µM. 330,000 tested, 0.33% active. AID 463104;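 active = versus positive control, 20 µM dose yields 30% or more activation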;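 note: 100% = tunicamycin at 10 µg/mL and 0% = DMSO only wells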
#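 Material: IRE1-XBP1 luciferase reporter CHO line / Quantity: one thousand reporter cells per well / Buffer or medium: F12 with 10% serum / Compound: 20 µM single concentration, DMSO 1% / Times: 6 h treatment, 37 °C / Detection: Steady-Glo luciferase glow luminescence, 10 min after reagent addition / Benchmarks: tunicamycin high, DMSO low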
# TLR4 MyD88 comp: inhibitors of human TLR4-MyD88 binding; O00206+Q99836; HeLa CL3-4 TLR4/MyD88 BLA complementation, FRET ratio; inhibition, % at 8.4 µM; 200,000 tested, 0.18% active; in the data active = inhibition above about 25%;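 note: 0% = vehicle and 100% = reference inhibitor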
# CHOP inh: blocks CHOP induction under ER stress; CHO-K1 CHOP-promoter luciferase, tunicamycin-induced, 15-18 h; inhibition, % at 10 µM; 220,000 tested, 3.8% active;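 active = compounds that reduced the stress-induced luciferase reporter signal by more than about 70% of percent inhibition, limit read from the data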;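 note: 0% = tunicamycin plus vehicle and 100% = wells without tunicamycin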
# NOD2 RIPK2 PPI: blocks binding of human NOD2 to RIPK2. CHO BLA complementation NOD2-RIPK2, CCF4 ratio. O43353. 360,000 tested, 0.38% active. inhibition, % at 4.98 µM; in the data active = inhibition above about 21%;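 note: 0% = vehicle only and 100% = reference blocker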
# XBP1 UPR conf: adaptive UPR (XBP1) activation, confirmed. CHO-XBP1 IRE1-XBP1 luciferase reporter, luminescence. 1,000 tested, 63% active. AID 485299. shares compounds with XBP1 UPR activ. activation, % at 20 µM;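 active = reporter signal at least 30% of the positive control's activation in two or more of four replicate wells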;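 note: plate controls were DMSO negative control for no effect and tunicamycin 10 µg/mL positive control for full effect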
# * marks the source's active call; other numbers are inactive results; . = not tested or not shown.
SMILES,CHOP UPR activ,TLR9-MyD88 block,XBP1 UPR activ,TLR4 MyD88 comp,CHOP inh,NOD2 RIPK2 PPI,XBP1 UPR conf
Cc1ccc(C(C(=O)NCc2ccco2)N(C(=O)CNC(=O)c2cccs2)c2c(C)cc(C)cc2C)cc1 (centres undefined),25,2,36*,7,74*,-6,32*
O=[N+]([O-])c1ccccc1NC(=S)N/N=C/c1ccc(O)c(O)c1,21,1,37*,-2,22,-8,23
NC(=S)N/N=C/c1ccc(C23CC4CC(CC(C4)C2)C3)cc1,33,.,60*,.,.,.,64*
CC(CC(=O)Nc1ccc2c(c1)c(=O)n(C)n2-c1ccc2ccccc2c1)C(F)(F)F (centres undefined),.,.,.,.,.,3,.
CCNS(=O)(=O)c1ccc(CCC(=O)N2CCc3ccccc3C2)cc1,1,-5,-5,.,.,-5,.
Cc1cccc(C)c1NC(=O)CN(C)C(=O)CC1CC2CCC1C2 (centres undefined),0,-3,0,.,.,-4,.
COc1ccc2c(c1OC)C(=O)N1N=C(c3ccc(Cl)cc3)CC21 (centres undefined),4,3,0,10,-1,3,.
CCN=C1S/C(=C\c2cn(CC(=O)NCc3ccco3)c3ccccc23)C(=O)N1CC,0,11,116*,.,.,6,97*
c1ccc(SSc2ccccc2)cc1,10,0,49*,8,51,-6,22
Cc1cc(C(=O)N2CCCc3ccccc32)ccc1[N+](=O)[O-],2,-4,-4,.,.,-4,.
OCCCn1c(C2CCCN2c2nc(-c3ccc(F)cc3)cs2)nc2cc(Cl)c(N3CCCCC3)cc21 (centres undefined),0,3,100*,.,.,-7,48*
O=C(CSc1nnc(-c2cccs2)n1-c1ccccc1)c1ccc2c(c1)OCCO2,15,7,61*,.,.,2,22
COc1ccc(Nc2ncnc3sc(C)cc23)c(OC)c1,5,-2,30*,.,.,-6,1
Cc1cccc(NS(=O)(=O)c2ccc(C(=O)N3CCN(c4ccccc4O)CC3)cc2)c1C,6,2,-1,.,.,-12,.
N#CCC(=O)N/N=C/c1cn(Cc2cccc3ccccc23)c2ccccc12,8,7,130*,.,21,9,103*
Fc1cccc2sc(Nc3nc4cc5c(cc4s3)OCO5)nc12,4,-13,2,-2,41,-5,.
COC(=O)c1sccc1NC(=O)c1cc(-c2cccc(C)c2)nc2ccccc12,-1,-6,64*,6,28,-5,80*
CCCN(CC1CC1)C(=O)CSc1ncnc2sccc12,0,0,1,-9,7,1,.
CC1CCN(C(=O)CN(c2ccc(Cl)c(C(F)(F)F)c2)S(C)(=O)=O)CC1,-1,-5,-2,7,26,-8,.
Cc1ccc(NC(=O)CSc2nc3ccccc3c3nc4ccccc4n23)cc1,39,6,93*,2,9,12,200*
CCOc1ccc(Cn2c3ccc(OC)cc3c3nc4ccccc4nc32)cc1OC,2,-4,118*,8,88*,-3,106*
CC1CCC(C(C)C)C(OC(=O)Cn2c(-c3ccc(Cl)cc3)[n+](C)c3ccccc32)C1 (centres undefined),9,6,87*,.,25,1,86*
CCN1/C(=C\c2ccc3cc(C)ccc3[n+]2CC)Sc2cc(C)c(C)cc21,.,-2,.,12,55,0,.
CCCCCCCCCCOC(=O)Cn1c(COc2cccc(C)c2)[n+](C)c2ccccc21,5,2,34*,.,.,-5,17
C[N+](C)(C)C(Cc1c[nH]c2ccccc12)C(=O)[O-] (centres undefined),2,.,3,.,0,.,.
SMILES,CHOP UPR activ,TLR9-MyD88 block,XBP1 UPR activ,TLR4 MyD88 comp,CHOP inh,NOD2 RIPK2 PPI,XBP1 UPR conf
CCCCCCCCCCOC(=O)Cn1c(COc2ccccc2C)[n+](C)c2ccccc21,20,14,60*,.,.,22*,72*
O=C(Nc1ccccc1Cl)c1ccc2nc(N3CCOCC3)sc2c1,2,-8,0,.,.,6,.
N#Cc1ccccc1/C=N/Nc1nc(-c2ccccc2)c2cc(Cl)ccc2n1,31,-1,62*,6,89*,1,102*
CCOC(=O)/C=C/C(=O)OCC(=O)Nc1cccc(Cl)c1Cl,0,-2,-6,-10,-5,-7,.
C=CCn1c(SCC(=O)NCCO)nc2sc(C)c(C)c2c1=O,3,-1,1,-2,-5,12,.
O=C(N/N=C/C(Br)=C\c1ccccc1)c1n[nH]c2c1CCC2,5,7,35*,-3,.,19,36*
Cc1ccc(O)c(NC(=O)C2CC(c3cccc(Br)c3)=NO2)c1 (centres undefined),-2,4,-7,.,.,13,.
CC(C)(C)N(Cc1ccccc1)C(=O)COC(=O)CN1C(=O)NC2(CCCC2)C1=O,0,5,-8,.,.,2,.
CCCCCCCCCCOC(=O)Cn1c(COc2ccc(OC)cc2)[n+](C)c2ccccc21,12,-6,66*,.,.,5,44*
Cc1ccc2c(n1)sc1c(-c3ccc(Br)cc3)c(C#N)c(N)nc12,0,-13,61*,-15,82*,-2,43*
Cc1ccccc1Cn1cc(S(=O)(=O)c2ccc(C(C)C)cc2)c(=O)c2cc3c(cc21)OCO3,0,7,-1,.,.,1,.
COc1ccccc1-c1cc2nc(-c3ccccc3)cc(N3CCN(C(=O)c4ccco4)CC3)n2n1,.,-11,.,.,.,7,.
COc1ccc(C(=O)C(=NNc2ccccc2)c2ccc(OC)cc2)cc1,.,3,.,.,.,-9,.
NC(=O)COc1ccc(C(=O)/C=C2/C(=O)Nc3ccccc32)cc1,11,0,2,.,.,6,.
O=C(Nc1ccc2c(c1)OCO2)C1COc2ccccc2O1 (centres undefined),4,5,4,-10,-4,5,.
C=C(C)[C@@H]1CC[C@]2(C(=O)O)CC[C@]3(C)C(CCC4[C@@]5(C)CC[C@H](O)C(C)(C)C5CC[C@]43C)C12 (some centres undefined),-2,6,40*,.,.,-11,6
COC(=O)C1=C(C)N(Cc2ccccc2)C(=NCC(C)C)N[C@H]1c1cccc(C(F)(F)F)c1,3,-1,15,.,.,7,.
COc1cc(/C=N/NC(=O)c2sc3nc(C)cc(C)c3c2N)ccc1O,1,.,46*,.,59,-2,16
CCCCCCCCCCOC(=O)Cn1c(COc2ccc(Cl)cc2)[n+](C)c2ccccc21,-1,7,36*,.,.,18,36*
